Measured values reported in ChEMBL document CHEMBL4342493, “Design and Optimization of 3'-(Imidazo[1,2-a]pyrazin-3-yl)-[1,1'-biphenyl]-3-carboxamides as Selective DDR1 Inhibitors” (ACS Med Chem Lett, 2020).

How the values were obtained:
[1] = target: Epithelial discoidin domain-containing receptor 1 (Homo sapiens, UniProt Q08345); test: Inhibition of recombinant human GST-tagged DDR1 catalytic domain (440 to 876 residues) expressed in baculovirus expression system using Fluorescein-poly GAT as substrate incubated for 1 hr in presence of ATP by LanthaScreen Eu kinase assay
Bcr/Abl fusion protein = Bcr/Abl fusion protein (Homo sapiens, UniProt P00519); test: Inhibition of human recombinant full length His-tagged Bcr-Abl expressed in baculovirus expression system using tyrosine-2 peptide as substrate after 1 hr in presence of […] ATP by FRET based Z'-LYTE assay
Method in brief: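 FRET-based Z′-Lyte kinase assay for Bcr-Abl; IC50 values are means of three independent experiments, variations <20%.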

[2] = target: Mast/stem cell growth factor receptor Kit (Homo sapiens, UniProt P10721); test: Inhibition of human recombinant His-tagged c-Kit cytoplasmic domain (544 to 976 residues) expressed in baculovirus expression system using Ser/Thr 6 peptide as substrate after 1 hr in presence of 300 uM ATP by FRET based Z'-LYTE assay
[3] = target: T1, Discoidin domain-containing receptor 2 (Homo sapiens, UniProt Q16832); test: Inhibition of recombinant human GST-tagged DDR2 cytoplasmic domain (427 to 855 residues) expressed in baculovirus expression system using Fluorescein-poly GAT as substrate incubated for 1 hr in presence of ATP by LanthaScreen Eu kinase assay
T1 sequence (Q16832 whole entry): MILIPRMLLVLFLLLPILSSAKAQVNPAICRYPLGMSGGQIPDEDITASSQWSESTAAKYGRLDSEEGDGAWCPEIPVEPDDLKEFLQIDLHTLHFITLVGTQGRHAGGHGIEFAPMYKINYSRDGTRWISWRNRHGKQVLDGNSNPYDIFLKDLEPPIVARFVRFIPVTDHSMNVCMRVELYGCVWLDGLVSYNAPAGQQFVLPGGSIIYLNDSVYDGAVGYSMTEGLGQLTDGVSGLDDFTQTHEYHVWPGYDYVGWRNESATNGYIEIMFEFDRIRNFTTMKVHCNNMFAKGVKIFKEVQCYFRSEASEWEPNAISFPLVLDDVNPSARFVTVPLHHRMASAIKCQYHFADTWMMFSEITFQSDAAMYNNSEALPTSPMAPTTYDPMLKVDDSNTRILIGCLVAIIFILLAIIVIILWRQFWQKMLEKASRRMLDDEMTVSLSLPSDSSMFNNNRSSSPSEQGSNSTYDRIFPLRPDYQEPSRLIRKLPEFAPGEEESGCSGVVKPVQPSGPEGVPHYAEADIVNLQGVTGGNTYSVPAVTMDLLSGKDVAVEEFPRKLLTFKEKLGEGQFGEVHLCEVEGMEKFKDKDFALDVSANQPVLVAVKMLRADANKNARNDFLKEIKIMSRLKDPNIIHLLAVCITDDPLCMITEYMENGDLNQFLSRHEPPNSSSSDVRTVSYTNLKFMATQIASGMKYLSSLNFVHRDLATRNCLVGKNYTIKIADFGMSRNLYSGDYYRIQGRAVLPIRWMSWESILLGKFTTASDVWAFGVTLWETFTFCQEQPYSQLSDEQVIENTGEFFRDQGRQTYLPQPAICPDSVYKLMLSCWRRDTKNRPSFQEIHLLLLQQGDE
Method in brief: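 LanthaScreen Eu kinase assay for DDR2; IC50 values are means of three independent experiments, variations <20%.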

Sequence of Epithelial discoidin domain-containing receptor 1 (Q08345 whole entry, the tested form may be a part): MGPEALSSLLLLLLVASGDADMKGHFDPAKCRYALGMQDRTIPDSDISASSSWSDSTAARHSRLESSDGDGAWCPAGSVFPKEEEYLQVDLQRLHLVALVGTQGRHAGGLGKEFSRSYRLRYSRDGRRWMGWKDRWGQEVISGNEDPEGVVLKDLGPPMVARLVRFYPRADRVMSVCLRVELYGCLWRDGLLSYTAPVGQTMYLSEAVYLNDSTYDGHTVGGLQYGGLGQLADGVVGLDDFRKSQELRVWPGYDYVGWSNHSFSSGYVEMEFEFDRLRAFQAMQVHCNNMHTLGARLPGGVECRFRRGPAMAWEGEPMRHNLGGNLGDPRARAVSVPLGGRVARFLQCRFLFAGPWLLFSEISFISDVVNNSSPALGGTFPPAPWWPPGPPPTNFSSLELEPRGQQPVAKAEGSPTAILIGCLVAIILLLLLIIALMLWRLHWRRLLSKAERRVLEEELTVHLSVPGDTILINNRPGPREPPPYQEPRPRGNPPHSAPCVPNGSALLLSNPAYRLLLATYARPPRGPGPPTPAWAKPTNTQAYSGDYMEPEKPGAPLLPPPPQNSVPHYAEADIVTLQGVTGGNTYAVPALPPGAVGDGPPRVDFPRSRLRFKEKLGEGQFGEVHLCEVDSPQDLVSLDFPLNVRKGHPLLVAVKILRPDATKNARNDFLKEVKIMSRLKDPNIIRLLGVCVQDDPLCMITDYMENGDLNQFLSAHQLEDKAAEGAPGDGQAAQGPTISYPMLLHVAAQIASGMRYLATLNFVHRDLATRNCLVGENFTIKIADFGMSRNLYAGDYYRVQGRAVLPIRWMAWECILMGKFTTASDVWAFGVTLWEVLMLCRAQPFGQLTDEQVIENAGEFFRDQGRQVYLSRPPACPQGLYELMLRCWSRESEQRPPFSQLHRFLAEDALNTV
Sequence of Bcr/Abl fusion protein (P00519 whole entry, the tested form may be a part): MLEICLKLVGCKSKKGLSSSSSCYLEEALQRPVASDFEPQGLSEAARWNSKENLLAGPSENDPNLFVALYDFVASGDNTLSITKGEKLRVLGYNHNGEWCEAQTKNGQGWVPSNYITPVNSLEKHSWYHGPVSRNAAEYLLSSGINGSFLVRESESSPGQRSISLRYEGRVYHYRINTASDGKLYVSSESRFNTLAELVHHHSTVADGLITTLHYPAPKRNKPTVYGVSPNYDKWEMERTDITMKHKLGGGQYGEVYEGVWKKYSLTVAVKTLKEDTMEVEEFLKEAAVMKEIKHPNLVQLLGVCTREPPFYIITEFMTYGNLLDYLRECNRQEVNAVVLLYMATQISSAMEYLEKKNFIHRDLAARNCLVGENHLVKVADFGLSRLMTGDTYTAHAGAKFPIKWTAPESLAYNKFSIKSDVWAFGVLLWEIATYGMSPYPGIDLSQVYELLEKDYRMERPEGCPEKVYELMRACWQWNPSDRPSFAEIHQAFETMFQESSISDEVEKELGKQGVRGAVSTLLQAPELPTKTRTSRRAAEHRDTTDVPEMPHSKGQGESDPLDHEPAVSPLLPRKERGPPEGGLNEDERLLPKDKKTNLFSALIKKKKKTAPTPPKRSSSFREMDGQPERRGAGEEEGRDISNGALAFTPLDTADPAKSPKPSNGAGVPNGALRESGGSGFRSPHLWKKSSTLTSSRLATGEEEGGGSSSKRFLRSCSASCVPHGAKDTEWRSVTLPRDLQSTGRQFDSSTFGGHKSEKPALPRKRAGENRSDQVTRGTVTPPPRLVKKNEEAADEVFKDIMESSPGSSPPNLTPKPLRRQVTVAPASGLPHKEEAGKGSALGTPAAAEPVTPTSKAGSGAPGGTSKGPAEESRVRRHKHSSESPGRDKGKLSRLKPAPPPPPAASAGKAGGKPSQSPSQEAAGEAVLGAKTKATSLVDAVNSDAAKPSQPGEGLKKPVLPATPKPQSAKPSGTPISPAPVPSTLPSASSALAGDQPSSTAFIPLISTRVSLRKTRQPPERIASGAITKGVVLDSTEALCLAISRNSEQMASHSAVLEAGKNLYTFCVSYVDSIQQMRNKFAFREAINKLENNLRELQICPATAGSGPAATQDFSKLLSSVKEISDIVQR
Sequence of Bcr/Abl fusion protein (P11274 whole entry, further chain, the tested form may be a part): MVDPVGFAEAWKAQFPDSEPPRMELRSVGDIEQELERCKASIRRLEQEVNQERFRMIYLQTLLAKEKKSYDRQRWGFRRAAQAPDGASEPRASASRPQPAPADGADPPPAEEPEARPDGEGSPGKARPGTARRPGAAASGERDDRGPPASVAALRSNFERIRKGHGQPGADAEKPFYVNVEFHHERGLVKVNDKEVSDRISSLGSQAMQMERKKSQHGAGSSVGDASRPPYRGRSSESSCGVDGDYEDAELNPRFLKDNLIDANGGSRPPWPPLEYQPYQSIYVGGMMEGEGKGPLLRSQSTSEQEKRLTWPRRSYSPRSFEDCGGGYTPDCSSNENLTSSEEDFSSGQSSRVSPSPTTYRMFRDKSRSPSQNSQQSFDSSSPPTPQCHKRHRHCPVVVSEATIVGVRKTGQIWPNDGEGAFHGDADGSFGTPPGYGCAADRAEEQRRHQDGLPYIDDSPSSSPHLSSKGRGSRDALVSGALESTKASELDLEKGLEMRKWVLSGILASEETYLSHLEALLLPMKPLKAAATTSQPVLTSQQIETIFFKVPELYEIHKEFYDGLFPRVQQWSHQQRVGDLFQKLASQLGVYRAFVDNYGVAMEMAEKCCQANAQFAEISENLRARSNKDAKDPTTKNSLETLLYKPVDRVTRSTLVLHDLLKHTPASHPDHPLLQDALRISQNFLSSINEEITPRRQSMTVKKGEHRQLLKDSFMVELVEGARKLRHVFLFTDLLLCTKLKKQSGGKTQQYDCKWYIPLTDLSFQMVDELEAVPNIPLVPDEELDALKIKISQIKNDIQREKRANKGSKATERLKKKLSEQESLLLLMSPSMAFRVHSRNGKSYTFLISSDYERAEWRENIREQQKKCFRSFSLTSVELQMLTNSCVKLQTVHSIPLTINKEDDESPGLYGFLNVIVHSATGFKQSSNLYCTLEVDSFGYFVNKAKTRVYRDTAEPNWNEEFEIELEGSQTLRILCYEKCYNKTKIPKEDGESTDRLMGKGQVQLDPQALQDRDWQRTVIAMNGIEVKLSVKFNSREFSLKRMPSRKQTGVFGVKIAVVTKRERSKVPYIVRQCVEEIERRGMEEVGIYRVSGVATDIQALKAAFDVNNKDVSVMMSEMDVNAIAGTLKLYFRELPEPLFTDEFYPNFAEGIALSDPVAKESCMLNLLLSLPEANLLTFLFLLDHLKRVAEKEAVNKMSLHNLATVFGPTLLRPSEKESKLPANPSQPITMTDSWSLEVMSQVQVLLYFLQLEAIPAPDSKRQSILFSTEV
Sequence of Mast/stem cell growth factor receptor Kit (P10721 whole entry, the tested form may be a part): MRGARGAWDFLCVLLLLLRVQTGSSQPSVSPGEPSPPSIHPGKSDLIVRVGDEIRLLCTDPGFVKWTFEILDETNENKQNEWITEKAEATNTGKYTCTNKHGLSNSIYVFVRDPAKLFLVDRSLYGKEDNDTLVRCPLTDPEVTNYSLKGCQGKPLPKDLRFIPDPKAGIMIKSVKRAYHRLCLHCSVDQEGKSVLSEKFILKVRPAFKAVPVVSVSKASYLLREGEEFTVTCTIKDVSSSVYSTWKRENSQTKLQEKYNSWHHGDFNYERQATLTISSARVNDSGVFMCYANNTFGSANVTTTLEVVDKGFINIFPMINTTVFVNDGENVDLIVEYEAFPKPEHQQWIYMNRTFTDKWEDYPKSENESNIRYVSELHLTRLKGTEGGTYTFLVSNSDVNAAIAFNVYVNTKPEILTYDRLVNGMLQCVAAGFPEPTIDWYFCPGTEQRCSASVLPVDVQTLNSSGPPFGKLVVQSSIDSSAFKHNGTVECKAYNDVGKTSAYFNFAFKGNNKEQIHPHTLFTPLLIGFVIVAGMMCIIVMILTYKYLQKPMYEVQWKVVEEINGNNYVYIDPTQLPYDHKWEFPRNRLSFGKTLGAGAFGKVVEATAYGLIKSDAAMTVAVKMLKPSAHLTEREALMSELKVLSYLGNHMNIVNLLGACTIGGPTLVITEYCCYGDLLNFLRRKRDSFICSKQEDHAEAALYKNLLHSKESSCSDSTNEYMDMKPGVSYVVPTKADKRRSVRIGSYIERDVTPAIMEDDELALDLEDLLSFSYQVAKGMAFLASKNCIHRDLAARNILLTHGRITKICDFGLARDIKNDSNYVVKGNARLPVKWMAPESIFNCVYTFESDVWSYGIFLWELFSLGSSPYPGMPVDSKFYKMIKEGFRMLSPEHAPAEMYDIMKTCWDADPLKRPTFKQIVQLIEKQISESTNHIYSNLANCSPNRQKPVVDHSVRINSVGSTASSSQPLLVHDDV

`CCc1ccc(C(=O)Nc2cccc(C(F)(F)F)c2)cc1-c1cc(F)cc(-c2cnc3cnccn23)c1` gave an IC50 [1] of 30.3 nM, an IC50 (Bcr/Abl fusion protein) of 5340 nM and an IC50 [2] of 6590 nM. The IC50 [3] was 1330 nM.

`CCc1ccc(C(=O)Nc2cccc(C(F)(F)F)c2)cc1-c1cc(-c2cnc3cnccn23)cc(C(C)(C)C)c1` was tested, and the IC50 [1] was 92 nM, the IC50 (Bcr/Abl fusion protein) was > 10000 nM and the IC50 [2] was > 10000 nM. For the same compound, the IC50 [3] was > 10000 nM.

Work on `CCc1ccc(C(=O)Nc2cccc(CN3CCN(C)CC3)c2)cc1-c1cccc(-c2cnc3cnccn23)c1` yielded an IC50 [1] of 357 nM, an IC50 (Bcr/Abl fusion protein) of 989 nM and an IC50 [2] of 4930 nM. The IC50 [3] was > 10000 nM.

`CCc1ccc(C(=O)Nc2cccc(C(F)(F)F)c2)cc1-c1cccc(-c2cnc3cnccn23)c1C` showed an IC50 [1] of 30.1 nM, an IC50 (Bcr/Abl fusion protein) of 1810 nM and an IC50 [2] of 5980 nM. For the same compound, the IC50 [3] was 663 nM.

`CCc1ccc(C(=O)Nc2cccc(C(F)(F)F)c2)cc1-c1cc(C)cc(-c2cnc3cnccn23)c1` was tested, and the IC50 [1] was 22.5 nM, the IC50 (Bcr/Abl fusion protein) was > 10000 nM and the IC50 [2] was > 10000 nM. For the same compound, the IC50 [3] was 1730 nM.

`CCc1ccc(C(=O)Nc2cccc(C(F)(F)F)c2)cc1-c1ccc(C)c(-c2cnc3cnccn23)c1` was tested, and the IC50 [1] was 108 nM, the IC50 (Bcr/Abl fusion protein) was > 10000 nM and the IC50 [2] was > 10000 nM. The IC50 [3] was > 10000 nM.

For `Cc1ccc(C(=O)Nc2cccc(C(F)(F)F)c2)cc1-c1cccc(-c2cnc3cnccn23)c1`, the IC50 [1] was 9.2 nM, the IC50 (Bcr/Abl fusion protein) was 237 nM and the IC50 [2] was 72.4 nM. The IC50 [3] was 135 nM.

Work on `CCc1ccc(C(=O)Nc2cc(CN3CCN(C)CC3)cc(C(F)(F)F)c2)cc1-c1cccc(-c2cnc3cnccn23)c1` yielded an IC50 [1] of 8.7 to 9.6 nM, an IC50 (Bcr/Abl fusion protein) of 437 nM and an IC50 [2] of 620 nM. It also gave an IC50 [3] of 66.1 nM.

For `CCc1ccc(C(=O)Nc2cccc(C(F)(F)F)c2)cc1-c1cc(-c2cnc3cnccn23)ccc1C`, the IC50 [1] was 63.7 nM, the IC50 (Bcr/Abl fusion protein) was 1450 nM and the IC50 [2] was > 10000 nM. For the same compound, the IC50 [3] was 610 nM.

`CCc1ccc(C(=O)Nc2cccc(C(F)(F)F)c2)cc1-c1cc(OC)cc(-c2cnc3cnccn23)c1` showed an IC50 [1] of 16.5 nM, an IC50 (Bcr/Abl fusion protein) of 3700 nM and an IC50 [2] of 4990 nM. The IC50 [3] was 1020 nM.

With `CCc1ccc(C(=O)Nc2cc(CN3CCN(C)CC3)cc(C(F)(F)F)c2)cc1-c1cccc(-c2cnc3ccnn3c2)c1` the IC50 [1] was 359 nM, the IC50 (Bcr/Abl fusion protein) was > 10000 nM and the IC50 [2] was > 10000 nM. The IC50 [3] was 197 nM.

`CCc1ccc(C(=O)Nc2cc(C(F)(F)F)ccc2F)cc1-c1cc(C)cc(-c2cnc3cnccn23)c1` was tested, and the IC50 [1] was 36.5 nM, the IC50 (Bcr/Abl fusion protein) was > 10000 nM and the IC50 [2] was > 10000 nM. For the same compound, the IC50 [3] was > 5000 nM.

In the case of `CCc1cc(-c2cc(C(=O)Nc3cccc(C(F)(F)F)c3)ccc2CC)cc(-c2cnc3cnccn23)c1`, the IC50 [1] is reported as 42.3 nM, the IC50 (Bcr/Abl fusion protein) is reported as > 10000 nM and the IC50 [2] is reported as > 10000 nM. For the same compound, the IC50 [3] was 3230 nM.

`CCc1ccc(C(=O)Nc2cccc(C(F)(F)F)c2)cc1-c1cc(C#N)cc(-c2cnc3cnccn23)c1` was tested, and the IC50 [1] was 15.6 nM, the IC50 (Bcr/Abl fusion protein) was 5640 nM and the IC50 [2] was 3720 nM. For the same compound, the IC50 [3] was 947 nM.

`CCc1ccc(C(=O)Nc2ccc(F)c(C(F)(F)F)c2)cc1-c1cc(C)cc(-c2cnc3cnccn23)c1` was tested, and the IC50 [1] was 55.6 nM, the IC50 (Bcr/Abl fusion protein) was > 10000 nM and the IC50 [2] was > 10000 nM. For the same compound, the IC50 [3] was > 5000 nM.

For `CCc1ccc(C(=O)Nc2cccc(C(F)(F)F)c2)cc1-c1cc(-c2cnc3cnccn23)cc(C(C)C)c1`, the IC50 [1] was 66.9 nM, the IC50 (Bcr/Abl fusion protein) was > 10000 nM and the IC50 [2] was > 10000 nM. For the same compound, the IC50 [3] was 2630 nM.

In the case of `CCc1ccc(C(=O)Nc2cccc(C(F)(F)F)c2F)cc1-c1cc(C)cc(-c2cnc3cnccn23)c1`, the IC50 [1] is reported as 73.8 nM, the IC50 (Bcr/Abl fusion protein) is reported as > 10000 nM and the IC50 [2] is reported as > 10000 nM. For the same compound, the IC50 [3] was > 5000 nM.

For `CC(C)c1ccc(C(=O)Nc2cccc(C(F)(F)F)c2)cc1-c1cccc(-c2cnc3cnccn23)c1`, the IC50 [1] was 1260 nM, the IC50 (Bcr/Abl fusion protein) was > 10000 nM and the IC50 [2] was 1690 nM. For the same compound, the IC50 [3] was > 10000 nM.

`CCc1ccc(C(=O)Nc2cc(CN3CCN(C)CC3)cc(C(F)(F)F)c2)cc1C#Cc1cnc2ccnn2c1` was tested, and the IC50 [2] was > 10000 nM.

In the case of `CCc1ccc(C(=O)Nc2ccccc2)cc1-c1cccc(-c2cnc3cnccn23)c1`, the IC50 [1] is reported as 4850 nM, the IC50 (Bcr/Abl fusion protein) is reported as 5120 nM and the IC50 [2] is reported as 8990 nM. The IC50 [3] was > 10000 nM.

`CCc1ccc(C(=O)Nc2cccc(C(F)(F)F)c2)cc1-c1cccc(-c2cnc3cnccn23)c1` gave an IC50 [1] of 10.4 nM, an IC50 (Bcr/Abl fusion protein) of 2220 nM and an IC50 [2] of 2920 nM. The IC50 [3] was 725 nM.

In the case of `CCc1ccc(C(=O)Nc2ccccc2C(F)(F)F)cc1-c1cccc(-c2cnc3cnccn23)c1`, the IC50 [1] is reported as 4880 nM, the IC50 (Bcr/Abl fusion protein) is reported as > 10000 nM and the IC50 [2] is reported as > 10000 nM. The IC50 [3] was > 10000 nM.

Compound `CCc1ccc(C(=O)Nc2ccc(C(F)(F)F)cc2)cc1-c1cccc(-c2cnc3cnccn23)c1` has an IC50 [1] of 1300 nM, an IC50 (Bcr/Abl fusion protein) of 4990 nM and an IC50 [2] of 3980 nM. The IC50 [3] was > 10000 nM.

With `CCc1ccc(C(=O)Nc2cccc(C(F)(F)F)c2)cc1-c1cc(Cl)cc(-c2cnc3cnccn23)c1` the IC50 [1] was 21.3 nM, the IC50 (Bcr/Abl fusion protein) was > 10000 nM and the IC50 [2] was 8410 nM. For the same compound, the IC50 [3] was 1080 nM.
